For 25 compounds, Activity and LC50 results are on record in ChEMBL document CHEMBL1146298, “Identification of the benzodiazepines as a new class of antileishmanial agent” (Bioorg Med Chem Lett, 2007).

For data set [1], the system named is Leishmania donovani. Put plainly: Antileishmanial activity against antimony-sensitive Leishmania donovani 200016 promastigotes in bone marrow-derived macrophages assessed as parasite suppression at 100 ug/ml. The class given is functional. The method, boiled down: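 Fixed 72 h post-treatment and Giemsa-stained (10% v/v). Percent of 200 random cells infected was scored, and mean % suppression ± SE was taken against the control mean. Mann–Whitney U test vs control, p < 0.05 significant.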

Data set [2] can be described thus: Toxicity against bone marrow-derived macrophages. It is filed as cell-based. The conditions noted are these: human, macrophage.
The subject of data set [3] is Leishmania donovani. Nature of the data set: Antileishmanial activity against antimony-sensitive Leishmania donovani 200016 promastigotes in bone marrow-derived macrophages at 37 ug/ml. It is filed as functional.
The test system of a further data set is Macrophage. Put plainly: Decrease in cellular glutathione levels in macrophages. The class given is functional, cell-based. The following applies: Homo sapiens.
Data set [4] concerns Leishmania donovani. Put plainly: Antileishmanial activity against antimony-sensitive Leishmania donovani 200016 promastigotes in bone marrow-derived macrophages. The conditions noted are these: read-out: LD50 (the source's name). The class given is functional. A digest of the protocol:
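After 72 h, cells fixed and stained with 10% v/v aqueous Giemsa; mean percentage of infected cells scored from 200 random cells. Mean percentage suppression ± SE computed against control mean; significance tested by Mann–Whitney U test, p < 0.05.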

The structures appear in SMILES notation. Activity calls are given as the source filed them. No cut-off for these calls is given here.

For the compound `C[C@@H]1NC(=O)c2ccccc2NC1=O`, the Activity in the data set on Leishmania donovani [1] is listed as 28%. Still for that read-out and setting: then `COc1cccc(CN2CC(=O)N(C)c3ccccc3C2=O)c1`, with 54.6%; and `c1ccc2c(c1)CN1CCC[C@@H]1CN2`, with 67.8%. As to `O=C1Nc2ccccc2C(=O)N2CCC[C@H]12`, the Activity in the data set on Leishmania donovani [1] was found to be 85.4%. On the same count and under the same terms, then `O=C1N[C@H](Cc2ccccc2)C(=O)Nc2ccccc21`, with 23%. For `O=C1CNC(=O)c2ccccc2N1`, in the data set with Leishmania donovani [1], the Activity worked out at 19%. In the case of `O=C1c2ccccc2NC[C@@H]2CCCN12`, the Activity with Leishmania donovani [1] came out at 70.6%.

Regarding `CN1CC(=O)N(C)c2ccccc2C1=O`, in the data set with Leishmania donovani [1], the outcome was inactive. Still for that read-out and setting: then `O=C1Nc2ccccc2C(=O)N2Cc3ccccc3C[C@@H]12`, with 25%; and `O=C1Nc2ccccc2C(=O)N2CCC[C@@H]12`, with 70.3%; and `CN1C(=O)CN(C2CCCCC2)C(=O)c2ccccc21`, with 26.4%.

`O=C1N[C@@H](Cc2ccccc2)C(=O)Nc2ccccc21`: the Activity with Leishmania donovani [1] is 53.5%.

As to `CN1C(=O)CN(CC2CC2)C(=O)c2ccccc21`, the outcome in the data set on Leishmania donovani [1] was inactive. `O=C1Nc2ccccc2C(=O)N2CSC[C@@H]12`: the Activity result was “Toxic” in data set [2] and 33% in the data set with Leishmania donovani [1]. On to `CC(C)C[C@@H]1NC(=O)c2ccccc2NC1=O`, for which, in the data set with Leishmania donovani [1], the result was inactive. On to `CN1C(=O)CN(CC2CCCCC2)C(=O)c2ccccc21`, for which the Activity result in data set [2] is on record as “Toxic”. In addition, the result in the data set on Leishmania donovani [3] was inactive. Further, in the data set on Macrophage, the outcome was Active. Consider `c1ccc2c(c1)CN1CCC[C@H]1CN2`, for which the Activity with Leishmania donovani [1] is 23%. The same measure, in the same setting: the value for `CN1C(=O)CN(c2ccccc2)C(=O)c2ccccc21` was “inactive”; that for `CCCN1CC(=O)N(C)c2ccccc2C1=O` was 72%; that for `O=C1c2ccccc2NC[C@H]2CCCN12` was 61.7%. As to `CN1C(=O)CN(CC2CCCCC2)C(=O)c2cc(Cl)ccc21`, the Activity came out at 85% in the data set with Leishmania donovani [1] and 73% in the data set on Leishmania donovani [3]. Further, the LC50 in the data set with Leishmania donovani [4] was determined as 115 µM. In the data set with Macrophage, the outcome was Active. As for `CN1C(=O)CN(Cc2ccccc2)C(=O)c2ccccc21`, the Activity with Leishmania donovani [1] is 51%. As to `CCCCCCN1CC(=O)N(C)c2ccccc2C1=O`, the Activity entry in data set [2] is given as “Toxic”. In the data set on Leishmania donovani [1], the result was inactive. Consider `O=C1N[C@@H](Cc2ccc(O)cc2)C(=O)Nc2ccccc21`, for which, in the data set on Leishmania donovani [1], the Activity worked out at 64.4%. Consider `CN1C(=O)CN(CCc2ccccc2)C(=O)c2ccccc21`, for which, in the data set on Leishmania donovani [1], the Activity was found to be 19.6%.
